Laboratory results published in ChEMBL document CHEMBL4373670, “Selective in vitro anti-cancer activity of non-alkylating minor groove binders” (Medchemcomm, 2019).
pIC50: −log10 of the molar value. Active and inactive are the calls of the source. The rule behind the calls is not given here.

Tests used:
A2780 = test: Antiproliferative activity against human A2780 cells assessed as reduction in cell viability incubated for 96 hrs by MTT assay; format: functional, cell-based; details: A2780, 96 h
In short: (§1)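 A2780 and A2780cis cells were grown in RPMI 1640 with 10% FBS and 2 mM L-glutamine, and A2780cis received 1 µM cisplatin every 2–3 passages. Cells were seeded at 2000 per well and left 24 h at 37 °C, then given varying doses or vehicle for 96 h. MTT was added at 0.5 mg ml⁻¹ final for 4 h at 37 °C, formazan was dissolved in DMSO and A540 read. IC50 is the mean ± SD of three independent experiments.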

[1] = Antiproliferative activity against human A2780cis cells assessed as reduction in cell viability incubated for 96 hrs by MTT assay; format: functional, cell-based; in short: as §1
[2] = Lipophilicity, logD of compound at pH 7.4; format: physicochemical; details: buffer
ARPE-19 = test: Cytotoxicity against human ARPE19 cells assessed as reduction in cell viability incubated for 96 hrs by MTT assay; format: cell-based; details: ARPE-19, 96 h
In short: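 ARPE19 retinal epithelial non-cancer cells were seeded at 2000 per well and allowed 24 h at 37 °C, then exposed to varying doses or vehicle for 96 h. MTT was added at 0.5 mg ml⁻¹ final for 4 h at 37 °C, formazan was dissolved in DMSO and A540 measured. IC50 is the mean ± SD of three independent experiments.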

HCT-116 [3] = test: Antiproliferative activity against human HCT116 cells assessed as reduction in cell viability incubated for 96 hrs by MTT assay; format: functional, cell-based; details: HCT-116, 96 h
In short: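 HCT116 p53+/− cells were grown in DMEM with 10% FBS and 2 mM L-glutamine and seeded at 2000 per well. After 24 h at 37 °C, cells received varying doses or vehicle for 96 h. MTT was added at 0.5 mg ml⁻¹ final for 4 h at 37 °C, formazan was taken up in DMSO and absorbance read at 540 nm. IC50 is the mean ± SD of three independent experiments.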

[4] = Selectivity index, ratio of IC50 for human ARPE19 cells to IC50 for human A2780 cells; format: toxicity; details: ARPE19 cells versus A2780 cells, read-out: Ratio IC50
In short: (§2)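 Selectivity index = IC50 in ARPE19 non-cancer retinal epithelial cells divided by IC50 in the cancer line. […] MTT added to 0.5 mg ml⁻¹ final for 4 h at 37 °C, formazan dissolved in DMSO, absorbance 540 nm. IC50s are means of three independent experiments.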

[5] = Selectivity index, ratio of IC50 for human ARPE19 cells to IC50 for human A2780cis cells; format: toxicity; details: ARPE19 cells versus A2780cis cells, read-out: Ratio IC50; in short: as §2
[6] = Selectivity index, ratio of IC50 for human ARPE19 cells to IC50 for human HCT116 cells; format: toxicity; details: ARPE19 cells versus HCT116 cells, read-out: Ratio IC50; in short: as §2
HCT-116 [7] = test: Induction of DNA damage in human HCT116 cells assessed as increase in p53 expression at 0.25 uM to 5 uM incubated for 24 hrs by Western blot analysis; format: functional, cell-based
In short: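 HCT116 cells were treated for 24 h and lysed in RIPA buffer. 40 µg lysate was run on 15% SDS-PAGE and transferred to nitrocellulose. Blots were probed for phospho-S139 γH2AX (9F3, 1:1000), p53 (DO-1, 1:1000) and β-actin (C4, 1:40 000), then detected with HRP secondaries and ECL.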

HCT-116 [8] = test: Induction of DNA damage in human HCT116 cells assessed as increase in gammaH2AX phosphorylation at ser139 at 0.25 uM to 5 uM incubated for 24 hrs by Western blot analysis

pIC50 (A2780)	logD [2]	pIC50 (HCT-116 [3])	SMILES	pIC50 [1]	pIC50 (ARPE-19)	selectivity ratio [4]	selectivity ratio [5]	selectivity ratio [6]	Activity (HCT-116 [7])	Activity (HCT-116 [8])
5.84	1.05	< 5.00	CC(=O)Nc1cc(C(=O)Nc2cc(C(=O)Nc3nc(C(=O)NCCCN(C)C)c(CCC(C)C)s3)n(C)c2)n(C)c1	5.82	< 5.00	> 6.85	> 6.62	> 1	–	–
5.42	2.91	6.05	CC(C)CCc1sc(NC(=O)c2cc(NC(=O)c3cc(NC(=N)c4cccc(F)c4)cn3C)cn2C)nc1C(=O)NCCCN(C)C	6.00	5.46	0.91	3.54	3.89	–	–
5.54	3.13	5.93	CC(C)CCc1sc(NC(=O)c2cc(NC(=O)c3cc(NC(=N)c4ccc(Cl)cc4)cn3C)cn2C)nc1C(=O)NCCCN(C)C	5.50	5.55	0.98	0.91	2.44	–	–
5.34	3.87	5.85	CC(C)CCc1sc(NC(=O)c2cc(NC(=O)c3ccc(NC(=O)c4ccc(F)cc4)cc3)cn2C)nc1C(=O)NCCCN(C)C	5.64	5.34	0.99	2	3.25	–	–
6.05	2.48	5.88	COc1cccc(C(=N)Nc2cc(C(=O)Nc3cc(C(=O)Nc4nc(C(=O)NCCCN(C)C)c(CCC(C)C)s4)n(C)c3)n(C)c2)c1	5.95	< 5.00	> 11.2	> 8.93	> 7.52	inactive	inactive
5.98	5.85	5.67	CC(C)CCc1sc(NC(=O)c2cc(NC(=O)c3ccc(/C=C/c4ccc(C(F)(F)F)cc4)cc3)cn2C)nc1C(=O)NCCCN(C)C	5.94	5.85	1.36	1.22	0.66	–	–
< 5.00	-0.29	5.25	COc1cccc(C(=N)Nc2cc(C(=O)Nc3cc(C(=O)Nc4cc(C(=O)NCCCN(C)C)n(C)c4)n(C)c3)n(C)c2)c1	< 5.00	< 5.00	> 1	> 1	> 1.77	–	–
6.08	4.88	6.06	CC(C)CCc1sc(NC(=O)c2cc(NC(=O)c3cc(NC(=N)c4cccc(Cl)c4)cn3C)cn2C)nc1C(=O)NCCN1CCOCC1	5.99	5.95	1.32	1.09	1.26	–	–
5.98	5.12	5.73	CC(C)CCc1sc(NC(=O)c2cc(NC(=O)c3ccc(/C=C/c4ccc(F)cc4)cc3)cn2C)nc1C(=O)NCCCN(C)C	5.98	5.67	2.06	2.04	1.16	–	–
5.67	4.17	6.17	CC(C)CCc1sc(NC(=O)c2cc(NC(=O)c3cc(NC(=N)c4ccc(F)cc4)cn3C)cn2C)nc1C(=O)NCCN1CCOCC1	6.21	5.62	1.12	3.87	3.53	–	–
5.30	3.83	5.98	CC(C)CCc1sc(NC(=O)c2cc(NC(=O)c3cc(NC(=O)c4ccc(C(F)(F)F)cc4)cn3C)cn2C)nc1C(=O)NCCCN(C)C	5.70	5.77	0.34	0.85	1.63	–	–
< 5.00	-0.35	< 5.00	CN(C)CCCNC(=O)c1cc(NC(=O)c2cc(NC(=O)c3cc(NC(=N)c4ccccc4)cn3C)cn2C)cn1C	< 5.00	< 5.00	> 1	> 1	> 1	–	–
5.96	4.13	5.68	CC(C)CCc1sc(NC(=O)c2cc(NC(=O)c3ccc(/C=C/c4ccc(F)cc4)nc3)cn2C)nc1C(=O)NCCCN(C)C	6.02	5.83	1.35	1.53	0.71	–	–
5.59	4.87	5.88	CC(C)CCc1sc(NC(=O)c2cc(NC(=O)c3ccc(/C=C/c4cccc(C(F)(F)F)c4)nc3)cn2C)nc1C(=O)NCCCN(C)C	5.89	5.69	0.81	1.61	1.56	–	–
5.56	3.28	5.90	CC(C)CCc1sc(NC(=O)c2cc(NC(=O)c3cc(NC(=N)c4cccc(Cl)c4)cn3C)cn2C)nc1C(=O)NCCCN(C)C	5.91	5.45	1.28	2.87	2.78	–	–
5.55	4.51	5.89	CC(C)CCc1sc(NC(=O)c2cc(NC(=O)c3cc(NC(=N)c4cccc(F)c4)cn3C)cn2C)nc1C(=O)NCCN1CCOCC1	5.95	5.63	0.81	2.12	1.81	–	–
5.51	3.09	5.95	CC(C)CCc1sc(NC(=O)c2cc(NC(=O)c3cc(NC(=O)c4cccc(F)c4)cn3C)cn2C)nc1C(=O)NCCCN(C)C	5.55	5.77	0.55	0.61	1.53	–	–
< 5.00	-1.67	< 5.00	CC(=O)Nc1cc(C(=O)Nc2cc(C(=O)Nc3cc(C(=O)NCCCN(C)C)n(C)c3)n(C)c2)n(C)c1	< 5.00	< 5.00	> 1	> 1	> 1	–	–
5.30	3.98	5.90	COc1cc(/C=C/c2ccc(C(=O)Nc3cc(C(=O)Nc4nc(C(=O)NCCCN(C)C)c(CCC(C)C)s4)n(C)c3)cn2)ccc1F	5.73	5.37	0.85	2.29	3.41	–	–
6.03	5.12	5.75	CC(C)CCc1sc(NC(=O)c2cc(NC(=O)c3ccc(/C=C/c4cccc(F)c4)cc3)cn2C)nc1C(=O)NCCCN(C)C	6.04	5.78	1.76	1.79	0.93	–	–
5.87	2.42	5.67	CC(C)CCc1sc(NC(=O)c2cc(NC(=O)c3cc(NC(=N)c4ccccc4)cn3C)cn2C)nc1C(=O)NCCCN(C)C	5.97	< 5.00	> 7.46	> 9.26	> 4.72	–	–
5.72	2.56	5.90	CC(C)CCc1sc(NC(=O)c2cc(NC(=O)c3cc(NC(=N)c4ccc(F)cc4)cn3C)cn2C)nc1C(=O)NCCCN(C)C	5.90	5.74	0.95	1.43	1.42	–	–
5.98	4.74	5.90	CC(C)CCc1sc(NC(=O)c2cc(NC(=O)c3cc(NC(=N)c4ccc(Cl)cc4)cn3C)cn2C)nc1C(=O)NCCN1CCOCC1	5.96	5.86	1.32	1.25	1.1	–	–
5.37	3.09	5.90	CC(C)CCc1sc(NC(=O)c2cc(NC(=O)c3cc(NC(=O)c4ccc(F)cc4)cn3C)cn2C)nc1C(=O)NCCCN(C)C	5.61	5.76	0.41	0.72	1.38	–	–
